Data taken from ChEMBL document CHEMBL2440049, “A structurally simplified analogue of geldanamycin exhibits neuroprotective activity” (ACS Med Chem Lett, 2013).
One block for each compound: values may come before it. Active and inactive are the calls of the source. No cut-off for these calls is given here.

Assays:
BT-474 [1] = assay: Cytotoxicity against human BT474 cells at 0.05 to 0.25 uM after 48 hrs by WST-1 assay; type: cell-based; settings: bt-474, 48 h
[2] = Cytotoxicity against human Friedreich's ataxia lymphocytes at 0.05 to 0.25 uM after 48 hrs by WST-1 assay
Homo sapiens [3] = organism: Homo sapiens; assay: Antioxidant activity in human Friedreich's ataxia lymphocytes assessed as suppression of DEM-induced lipid peroxidation at 1 uM after overnight incubation by flow cytometric analysis relative to untreated control; type: functional
Procedure, shortened: (§1)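 FRDA lymphocytes treated with compound at 1, 5 or 10 μM, then stressed with DEM. Lipid peroxidation probed with C11-BODIPY581/591; oxidized green fluorescence, median intensity, measured by flow cytometry and compared with untreated control. Results given as % scavenging activity; mean ± SEM, n = 3.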

Homo sapiens [4] = organism: Homo sapiens; assay: Cytoprotective activity in BSO-stimulated human Friedreich's ataxia fibroblasts assessed as preservation of mitochondrial membrane potential at 5 uM after 12 hrs by JC-1 dye-based Zeiss fluorescent microscopic analysis
Homo sapiens [5] = organism: Homo sapiens; assay: Cytoprotective activity in human Friedreich's ataxia lymphocytes assessed as reduction in DEM-induced oxidative stress preincubated for 16 hrs prior to DEM-stimulation measured after 6 hrs by trypan blue exclusion assay; type: functional
Procedure, shortened: (§2)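 FRDA lymphocytes treated with compound at 0.1–5 μM, then oxidatively stressed with diethyl maleate to deplete glutathione. Viability set to 100% for untreated cells. Mean ± SEM of three independent experiments run in duplicate.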

[6] = Cytotoxicity against human Friedreich's ataxia lymphocytes at 5 to 20 uM after 48 hrs by WST-1 assay
BT-474 [7] = assay: Cytotoxicity against human BT474 cells at 5 to 20 uM after 48 hrs by WST-1 assay; type: cell-based; settings: bt-474, 48 h
[8] = Cytoprotective activity in human Friedreich's ataxia lymphocytes assessed as reduction in DEM-induced oxidative stress at 0.5 uM preincubated for 16 hrs prior to DEM-stimulation measured after 6 hrs by trypan blue exclusion assay relative to untreated control; type: functional; set-up: scale not given: the % may be the effect or the level left; procedure, shortened: as §2
[9] = biological target: Heat shock protein HSP 90-beta (Homo sapiens) (UniProt P08238); assay: Inhibition of HSP90 in human BT474 cells expressing HER2 assessed as HER2 protein degradation at 0.5 to 25 uM after 24 hrs by chemiluminescence assay; type: cell-based; settings: BT-474
Heat shock protein HSP 90-beta (Homo sapiens), sequence (P08238 whole entry): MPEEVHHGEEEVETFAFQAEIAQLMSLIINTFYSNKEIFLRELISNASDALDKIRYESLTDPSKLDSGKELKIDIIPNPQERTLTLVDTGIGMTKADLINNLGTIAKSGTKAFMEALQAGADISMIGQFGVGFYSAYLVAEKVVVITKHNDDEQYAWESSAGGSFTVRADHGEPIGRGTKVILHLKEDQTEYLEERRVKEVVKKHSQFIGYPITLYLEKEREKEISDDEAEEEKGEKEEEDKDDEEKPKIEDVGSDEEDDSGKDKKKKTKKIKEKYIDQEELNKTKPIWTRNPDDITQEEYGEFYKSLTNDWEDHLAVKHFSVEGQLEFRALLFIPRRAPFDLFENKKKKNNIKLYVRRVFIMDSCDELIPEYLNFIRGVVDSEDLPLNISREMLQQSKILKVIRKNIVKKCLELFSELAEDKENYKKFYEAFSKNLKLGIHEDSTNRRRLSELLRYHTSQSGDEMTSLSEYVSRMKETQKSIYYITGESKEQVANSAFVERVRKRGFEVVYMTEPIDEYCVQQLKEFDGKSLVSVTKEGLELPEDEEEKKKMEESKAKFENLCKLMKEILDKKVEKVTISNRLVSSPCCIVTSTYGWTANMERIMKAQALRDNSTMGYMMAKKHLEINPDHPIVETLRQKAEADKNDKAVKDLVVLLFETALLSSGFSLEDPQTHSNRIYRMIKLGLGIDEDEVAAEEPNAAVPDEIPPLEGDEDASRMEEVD

[10] = biological target: Heat shock protein HSP 90-beta (Homo sapiens) (UniProt P08238); assay: Inhibition of HSP90 in human BT474 cells expressing HER2 assessed as increase in HSP90 protein level at 0.5 to 5 uM after 24 hrs by chemiluminescence assay; type: cell-based; settings: BT-474
Homo sapiens [11] = organism: Homo sapiens; assay: Antioxidant activity in human Friedreich's ataxia lymphocytes assessed as suppression of DEM-induced lipid peroxidation after overnight incubation by flow cytometric analysis; type: functional; procedure, shortened: as §1
Homo sapiens [12] = organism: Homo sapiens; assay: Antioxidant activity in human Friedreich's ataxia lymphocytes assessed as suppression of DEM-induced lipid peroxidation at 5 uM after overnight incubation by flow cytometric analysis relative to untreated control; type: functional; procedure, shortened: as §1
Homo sapiens [13] = organism: Homo sapiens; assay: Cytoprotective activity in DEM-stimulated human Friedreich's ataxia lymphocytes assessed as cells with intact mitochondrial membrane potential at 5 uM preincubated for 16 hrs prior to DEM-stimulation measured after 140 mins by TMRM dye-based flow cytometric analysis (reference value: 92%); type: functional
[14] = Cytoprotective activity in human Friedreich's ataxia lymphocytes assessed as reduction in DEM-induced oxidative stress at 5 uM preincubated for 16 hrs prior to DEM-stimulation measured after 6 hrs by trypan blue exclusion assay relative to untreated control; type: functional; set-up: scale not given: the % may be the effect or the level left; procedure, shortened: as §2
[15] = Cytoprotective activity in human Friedreich's ataxia lymphocytes assessed as reduction in DEM-induced oxidative stress at 2.5 uM preincubated for 16 hrs prior to DEM-stimulation measured after 6 hrs by trypan blue exclusion assay relative to untreated control; type: functional; set-up: scale not given: the % may be the effect or the level left; procedure, shortened: as §2
Homo sapiens [16] = organism: Homo sapiens; assay: Antioxidant activity in human Friedreich's ataxia lymphocytes assessed as suppression of DEM-induced ROS production preincubated for 16 hrs prior to DEM-stimulation measured after 80 mins by flow cytometric analysis; type: functional
Procedure, shortened: (§3)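 FRDA lymphocytes pretreated 16 h with compound (5 and 10 μM), then 5 mM diethyl maleate for 80 min to deplete glutathione. Cells washed, resuspended in PBS with 20 mM glucose, loaded with 10 μM DCFH-DA for 20 min. DCF fluorescence read by flow cytometry, 488 nm excitation, 530 ± 15 nm emission, 10,000 events. Expressed as % ROS scavenging; mean ± SEM, n = 3.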

[17] = Cytotoxicity against DEM-stimulated human Friedreich's ataxia lymphocytes assessed as effect on intracellular glutathione concentration at 1 to 10 uM; type: cell-based
[18] = Cytoprotective activity in human Friedreich's ataxia lymphocytes assessed as reduction in DEM-induced oxidative stress at 0.1 uM preincubated for 16 hrs prior to DEM-stimulation measured after 6 hrs by trypan blue exclusion assay relative to untreated control; type: functional; set-up: scale not given: the % may be the effect or the level left; procedure, shortened: as §2
Homo sapiens [19] = organism: Homo sapiens; assay: Antioxidant activity in human Friedreich's ataxia lymphocytes assessed as suppression of DEM-induced lipid peroxidation at 10 uM after overnight incubation by flow cytometric analysis relative to untreated control; type: functional; procedure, shortened: as §1
[20] = biological target: Amyloid-beta precursor protein (Homo sapiens) (UniProt P05067); assay: Neuroprotective activity in differentiated human SH-SY5Y cells assessed as decrease in amyloid beta (1 to 42)-induced neurotoxicity incubated overnight prior to amyloid beta (1 to 42)-stimulation measured after 48 hrs by WST-1 assay; type: functional, cell-based
Amyloid-beta precursor protein (Homo sapiens), sequence (P05067 whole entry): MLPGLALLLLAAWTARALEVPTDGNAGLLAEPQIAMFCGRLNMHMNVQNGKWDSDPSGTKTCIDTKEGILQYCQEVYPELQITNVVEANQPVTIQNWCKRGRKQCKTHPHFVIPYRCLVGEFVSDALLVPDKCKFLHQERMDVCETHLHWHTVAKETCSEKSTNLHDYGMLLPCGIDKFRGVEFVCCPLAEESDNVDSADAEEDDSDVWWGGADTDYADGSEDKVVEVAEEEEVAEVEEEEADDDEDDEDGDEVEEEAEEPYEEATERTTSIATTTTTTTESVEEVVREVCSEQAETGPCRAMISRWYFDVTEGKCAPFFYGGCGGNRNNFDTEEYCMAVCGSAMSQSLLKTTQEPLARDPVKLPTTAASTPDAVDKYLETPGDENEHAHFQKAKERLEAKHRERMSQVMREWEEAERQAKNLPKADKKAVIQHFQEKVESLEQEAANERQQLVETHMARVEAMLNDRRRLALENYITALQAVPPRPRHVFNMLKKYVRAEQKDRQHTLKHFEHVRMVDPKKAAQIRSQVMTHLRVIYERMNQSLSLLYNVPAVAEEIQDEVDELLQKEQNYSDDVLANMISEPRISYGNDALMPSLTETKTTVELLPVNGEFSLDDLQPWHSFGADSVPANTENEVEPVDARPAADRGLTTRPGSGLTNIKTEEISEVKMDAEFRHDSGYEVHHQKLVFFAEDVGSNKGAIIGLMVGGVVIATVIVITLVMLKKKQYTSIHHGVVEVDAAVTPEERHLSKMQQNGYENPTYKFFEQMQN

Homo sapiens [21] = organism: Homo sapiens; assay: Antioxidant activity in human Friedreich's ataxia lymphocytes assessed as suppression of DEM-induced ROS production at 5 to 10 uM preincubated for 16 hrs prior to DEM-stimulation measured after 80 mins by flow cytometric analysis; type: functional; procedure, shortened: as §3

SMILES: COC1=C2C[C@@H](C)C[C@H](OC)[C@H](O)[C@@H](C)/C=C(\C)[C@H](OC(N)=O)[C@@H](OC)/C=C\C=C(/C)C(=O)NC(=CC1=O)C2=O [GELDANAMYCIN]
- Activity (BT-474 [1]): Toxic
- Activity [2]: Toxic

- inhibition [9]: inactive
- inhibition [10]: inactive
SMILES: COC1=C2CCCCCCCCCCCCCCCNC(=CC1=O)C2=O
- Activity (Homo sapiens [3]): 29%
- Activity (Homo sapiens [4]): Active
- Activity (Homo sapiens [5]): Dose-dependent effect
- Activity [6]: Non-toxic
- Activity (BT-474 [7]): Non-toxic
- Activity [8]: 69%
- Activity (Homo sapiens [11]): Dose-dependent effect
- Activity (Homo sapiens [12]): 72%
- Activity (Homo sapiens [13]): 80%
- Activity [14]: 92%
- Activity [15]: 83%
- Activity (Homo sapiens [16]): Dose-dependent effect
- Activity [17]: Non-toxic
- Activity [18]: 36%
- Activity (Homo sapiens [19]): 83%
- Activity [20]: Dose-dependent effect

SMILES: CCCCCCCCCCCCCC1=C(OC)C(=O)C=C(NCCCCCC)C1=O
- Activity (Homo sapiens [21]): Active
- Activity (Homo sapiens [3]): 14%
- Activity [8]: 50%
- Activity (Homo sapiens [11]): Dose-dependent effect
- Activity (Homo sapiens [12]): 61%
- Activity (Homo sapiens [13]): 56%
- Activity [14]: 80%
- Activity [15]: 66%
- Activity [18]: 20%
- Activity (Homo sapiens [19]): 70%

SMILES: CCCCCCCCCCCCCC1=C(O)C(=O)C=C(NCCCCCC)C1=O
- Activity (Homo sapiens [21]): Active
- Activity (Homo sapiens [3]): 2%
- Activity [8]: 22%
- Activity (Homo sapiens [12]): 27%
- Activity (Homo sapiens [13]): 43%
- Activity [14]: 65%
- Activity [15]: 43%
- Activity [18]: 18%
- Activity (Homo sapiens [19]): 38%
